Measured values: ChEMBL document CHEMBL1137403, “Discovery of 2-[4-{{2-(2S,5R)-2-cyano-5-ethynyl-1-pyrrolidinyl]-2-oxoethyl]amino]- 4-methyl-1-piperidinyl]-4-pyridinecarboxylic acid (ABT-279): a very potent, selective, effective, and well-tolerated inhibitor of dipeptidyl peptidase-IV, useful for the treatment of diabetes” (J Med Chem, 2006)
Activity calls are given as the source filed them. The rule behind the calls is not given here.

Assays:
[1] = Volume of distribution in terminal phase in cynomolgus monkey at 2.5 mg/kg, iv; assay type: ADME, organism-based, Macaca fascicularis; set-up: dose 2.5 mg/kg, route intravenous; settings: in vivo, read-out: Vbeta
Rattus norvegicus [2] = test: Hemodynamic activity in rat upto 28 ug/ml, iv; assay type: functional, organism-based
Outline: (§1)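 Hemodynamic and electrocardiographic profile recorded in anesthetized rats or dogs given the drug intravenously, at plasma concentrations up to 28 µg/mL.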

Prolyl endopeptidase = target: T1, Prolyl endopeptidase (Homo sapiens, UniProt P48147); test: Inhibition of POP
T1 sequence (P48147 whole entry): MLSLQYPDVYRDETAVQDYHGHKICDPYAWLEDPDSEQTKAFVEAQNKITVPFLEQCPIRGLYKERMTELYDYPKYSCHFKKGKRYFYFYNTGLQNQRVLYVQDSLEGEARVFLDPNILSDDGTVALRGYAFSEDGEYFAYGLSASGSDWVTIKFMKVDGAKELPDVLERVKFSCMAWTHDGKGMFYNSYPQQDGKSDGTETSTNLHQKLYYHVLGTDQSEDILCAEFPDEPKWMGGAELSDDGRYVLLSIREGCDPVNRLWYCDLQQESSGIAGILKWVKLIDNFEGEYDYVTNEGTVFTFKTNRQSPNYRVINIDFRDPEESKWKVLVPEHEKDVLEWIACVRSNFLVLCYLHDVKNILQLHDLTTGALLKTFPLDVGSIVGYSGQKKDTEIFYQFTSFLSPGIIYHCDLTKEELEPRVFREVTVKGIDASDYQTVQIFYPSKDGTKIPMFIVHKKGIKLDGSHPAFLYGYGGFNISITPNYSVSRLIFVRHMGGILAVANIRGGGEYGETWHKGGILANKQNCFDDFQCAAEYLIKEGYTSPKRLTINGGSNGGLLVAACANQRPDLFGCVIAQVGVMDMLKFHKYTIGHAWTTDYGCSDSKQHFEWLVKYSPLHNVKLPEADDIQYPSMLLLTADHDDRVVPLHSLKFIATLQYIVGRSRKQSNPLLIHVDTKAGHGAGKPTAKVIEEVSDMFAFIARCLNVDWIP

[3] = Tmax in Beagle dog at 2.5 mg/kg, po; assay type: ADME, organism-based, Canis lupus familiaris; set-up: dose 2.5 mg/kg, route oral; settings: in vivo
[4] = Half life in Beagle dog at 2.5 mg/kg, po; assay type: ADME, organism-based, Canis lupus familiaris; set-up: dose 2.5 mg/kg, route oral; settings: in vivo
[5] = Volume of distribution in terminal phase in Beagle dog at 2.5 mg/kg, iv; assay type: ADME, organism-based, Canis lupus familiaris; set-up: dose 2.5 mg/kg, route intravenous; settings: in vivo, read-out: Vbeta
Dipeptidyl peptidase 8 = Dipeptidyl peptidase 8 (Homo sapiens, UniProt Q6V1X1)
[6] = Volume of distribution in terminal phase in Sprague-Dawley rat at 5 mg/kg, iv; assay type: ADME, organism-based; set-up: dose 5 mg/kg, route intravenous; settings: in vivo, read-out: Vbeta
[7] = Plasma clearance in Beagle dog at 2.5 mg/kg, iv; assay type: ADME, organism-based, Canis lupus familiaris; set-up: dose 2.5 mg/kg, route intravenous
[8] = Plasma clearance in Sprague-Dawley rat at 5 mg/kg, iv; assay type: ADME, organism-based; set-up: dose 5 mg/kg, route intravenous
Canis familiaris = test: Hemodynamic activity in dog upto 28 ug/ml, iv; assay type: functional, organism-based; settings: Canis lupus familiaris; outline: as §1
Rattus norvegicus [9] = species: Rattus norvegicus; test: Reduction in postprandial glucose excursion in Zucker rat measured as AUC glucose (0-240 min) relative to control; assay type: functional; set-up: scale not given: the % may be the effect or the level left
Outline: (§2)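 Female ZDF rats, 10 weeks old, fasted overnight, then dosed orally with vehicle or drug. Four hours after dosing (t = 0) they had free access for 4 h to a liquid mixed meal (Ensure). Plasma was sampled for drug level, active GLP-1, insulin, glucagon and glucose.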

Rattus norvegicus [10] = species: Rattus norvegicus; test: Increase in insulin level in Zucker rat after 10 mins relative to control; assay type: functional; outline: as §2
[11] = AUC in cynomolgus monkey at 2.5 mg/kg, po; assay type: ADME, organism-based, Macaca fascicularis; set-up: dose 2.5 mg/kg, route oral; settings: plasma
[12] = Oral bioavailability in cynomolgus monkey at 2.5 mg/kg, po; assay type: ADME, organism-based, Macaca fascicularis; settings: in vivo
[13] = AUC in Beagle dog at 2.5 mg/kg, iv; assay type: ADME, organism-based, Canis lupus familiaris; set-up: dose 2.5 mg/kg, route intravenous; settings: plasma
Outline: (§3)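 Single intravenous dose. Plasma drug exposure is reported as area under the curve in µg-hr/mL. It is listed in the same table as T1/2, Vss, Vβ and plasma clearance (CLp).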

[14] = Half life in Beagle dog at 2.5 mg/kg, iv; assay type: ADME, organism-based, Canis lupus familiaris; set-up: dose 2.5 mg/kg, route intravenous; settings: in vivo
[15] = AUC in cynomolgus monkey at 2.5 mg/kg, iv; assay type: ADME, organism-based, Macaca fascicularis; set-up: dose 2.5 mg/kg, route intravenous; settings: plasma; outline: as §3
[16] = AUC in Beagle dog at 2.5 mg/kg, po; assay type: ADME, organism-based, Canis lupus familiaris; set-up: dose 2.5 mg/kg, route oral; settings: plasma
[17] = Volume of distribution in cynomolgus monkey at 2.5 mg/kg, iv; assay type: ADME, organism-based, Macaca fascicularis; set-up: dose 2.5 mg/kg, route intravenous; settings: in vivo, read-out: Vss
[18] = Volume of distribution in Beagle dog at 2.5 mg/kg, iv; assay type: ADME, organism-based, Canis lupus familiaris; set-up: dose 2.5 mg/kg, route intravenous; settings: in vivo, read-out: Vss
[19] = Half life in Sprague-Dawley rat at 5 mg/kg, po; assay type: ADME, organism-based; set-up: dose 5 mg/kg, route oral; settings: in vivo
[20] = AUC in Sprague-Dawley rat at 5 mg/kg, iv; assay type: ADME, organism-based; set-up: dose 5 mg/kg, route intravenous; settings: plasma; outline: as §3
[21] = Half life in cynomolgus monkey at 2.5 mg/kg, iv; assay type: ADME, organism-based, Macaca fascicularis; set-up: dose 2.5 mg/kg, route intravenous; settings: in vivo
Cytochrome P450 2D6 = Cytochrome P450 2D6 (Homo sapiens, UniProt P10635); test: Inhibition of CYP2D6; assay type: ADME
[22] = target: Voltage-gated inwardly rectifying potassium channel KCNH2 (Homo sapiens, UniProt Q12809); test: Binding affinity to hERG
[23] = Oral bioavailability in Beagle dog at 2.5 mg/kg, po; assay type: ADME, organism-based, Canis lupus familiaris; settings: in vivo
[24] = target: Dipeptidyl peptidase 4 (Rattus norvegicus) (UniProt P14740); test: Inhibition of Zucker rat plasma DPP4 after 4 hrs at 1 mg/kg; assay type: functional, organism-based; set-up: dose 1 mg/kg
Outline: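 Female Zucker diabetic fatty rats, 10 weeks old, fasted overnight, then given a single oral dose of 1 mg/kg or vehicle. Plasma DPP-IV activity inhibition and plasma drug level were measured 4 h post-dose, at the point when the rats were given free access to a liquid mixed meal (Ensure).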

Dipeptidyl peptidase 4 (Rattus norvegicus), sequence (P14740 whole entry, looked up): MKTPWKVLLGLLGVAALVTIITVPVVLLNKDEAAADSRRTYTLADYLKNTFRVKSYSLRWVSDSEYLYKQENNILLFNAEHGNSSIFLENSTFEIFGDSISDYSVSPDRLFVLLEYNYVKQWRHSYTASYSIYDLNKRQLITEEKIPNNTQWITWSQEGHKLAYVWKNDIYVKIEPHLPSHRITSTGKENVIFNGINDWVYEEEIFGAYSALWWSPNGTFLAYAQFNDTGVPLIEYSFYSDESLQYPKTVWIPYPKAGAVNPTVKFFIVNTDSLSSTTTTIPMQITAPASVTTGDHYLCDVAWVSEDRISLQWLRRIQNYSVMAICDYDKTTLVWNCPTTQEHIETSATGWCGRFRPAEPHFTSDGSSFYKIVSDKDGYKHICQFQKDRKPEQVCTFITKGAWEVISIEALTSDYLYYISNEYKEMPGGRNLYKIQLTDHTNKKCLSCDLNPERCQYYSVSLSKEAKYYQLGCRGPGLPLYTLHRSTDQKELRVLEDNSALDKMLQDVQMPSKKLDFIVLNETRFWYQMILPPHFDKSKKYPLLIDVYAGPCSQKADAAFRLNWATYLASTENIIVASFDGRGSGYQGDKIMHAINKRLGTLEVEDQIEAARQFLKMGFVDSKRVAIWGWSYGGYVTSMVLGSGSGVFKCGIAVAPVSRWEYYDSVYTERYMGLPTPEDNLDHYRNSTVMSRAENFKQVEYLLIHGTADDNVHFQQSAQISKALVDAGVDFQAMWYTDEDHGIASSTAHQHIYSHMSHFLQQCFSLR
Cytochrome P450 2D6, sequence (P10635 whole entry): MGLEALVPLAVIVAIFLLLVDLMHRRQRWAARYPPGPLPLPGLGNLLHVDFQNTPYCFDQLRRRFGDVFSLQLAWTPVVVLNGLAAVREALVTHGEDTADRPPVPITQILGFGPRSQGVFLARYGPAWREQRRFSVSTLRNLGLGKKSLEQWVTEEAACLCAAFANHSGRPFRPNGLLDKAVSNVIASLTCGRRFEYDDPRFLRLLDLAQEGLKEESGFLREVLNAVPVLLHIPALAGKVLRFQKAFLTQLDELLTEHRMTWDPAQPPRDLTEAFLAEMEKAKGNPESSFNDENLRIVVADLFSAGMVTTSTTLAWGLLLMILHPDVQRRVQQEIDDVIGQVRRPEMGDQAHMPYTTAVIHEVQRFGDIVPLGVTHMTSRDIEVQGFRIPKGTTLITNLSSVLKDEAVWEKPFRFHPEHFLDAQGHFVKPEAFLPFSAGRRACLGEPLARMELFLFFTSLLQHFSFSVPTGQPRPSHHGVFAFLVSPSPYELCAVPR
Dipeptidyl peptidase 8, sequence (Q6V1X1 whole entry): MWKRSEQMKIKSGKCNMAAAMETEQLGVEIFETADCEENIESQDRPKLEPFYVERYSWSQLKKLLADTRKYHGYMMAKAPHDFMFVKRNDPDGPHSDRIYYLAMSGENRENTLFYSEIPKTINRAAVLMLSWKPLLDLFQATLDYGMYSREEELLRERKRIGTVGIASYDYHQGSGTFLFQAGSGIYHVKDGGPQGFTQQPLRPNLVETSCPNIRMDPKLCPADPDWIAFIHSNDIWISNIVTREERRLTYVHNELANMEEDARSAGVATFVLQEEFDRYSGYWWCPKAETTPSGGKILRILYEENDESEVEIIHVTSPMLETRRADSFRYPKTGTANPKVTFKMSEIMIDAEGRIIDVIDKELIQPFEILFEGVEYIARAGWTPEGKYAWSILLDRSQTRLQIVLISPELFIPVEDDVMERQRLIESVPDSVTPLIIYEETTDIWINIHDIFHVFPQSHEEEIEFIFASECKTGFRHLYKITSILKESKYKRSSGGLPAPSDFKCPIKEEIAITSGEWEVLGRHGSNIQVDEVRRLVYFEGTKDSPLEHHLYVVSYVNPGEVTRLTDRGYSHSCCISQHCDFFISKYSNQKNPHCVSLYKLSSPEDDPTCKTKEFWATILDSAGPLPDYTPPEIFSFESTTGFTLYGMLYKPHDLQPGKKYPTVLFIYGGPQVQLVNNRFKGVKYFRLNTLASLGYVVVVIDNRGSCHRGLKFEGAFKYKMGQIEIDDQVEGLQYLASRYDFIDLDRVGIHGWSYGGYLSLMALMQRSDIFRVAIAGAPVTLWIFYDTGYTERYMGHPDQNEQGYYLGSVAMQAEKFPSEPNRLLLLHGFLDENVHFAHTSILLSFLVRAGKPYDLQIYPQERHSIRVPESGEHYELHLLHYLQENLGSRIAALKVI
Voltage-gated inwardly rectifying potassium channel KCNH2, sequence (Q12809 whole entry): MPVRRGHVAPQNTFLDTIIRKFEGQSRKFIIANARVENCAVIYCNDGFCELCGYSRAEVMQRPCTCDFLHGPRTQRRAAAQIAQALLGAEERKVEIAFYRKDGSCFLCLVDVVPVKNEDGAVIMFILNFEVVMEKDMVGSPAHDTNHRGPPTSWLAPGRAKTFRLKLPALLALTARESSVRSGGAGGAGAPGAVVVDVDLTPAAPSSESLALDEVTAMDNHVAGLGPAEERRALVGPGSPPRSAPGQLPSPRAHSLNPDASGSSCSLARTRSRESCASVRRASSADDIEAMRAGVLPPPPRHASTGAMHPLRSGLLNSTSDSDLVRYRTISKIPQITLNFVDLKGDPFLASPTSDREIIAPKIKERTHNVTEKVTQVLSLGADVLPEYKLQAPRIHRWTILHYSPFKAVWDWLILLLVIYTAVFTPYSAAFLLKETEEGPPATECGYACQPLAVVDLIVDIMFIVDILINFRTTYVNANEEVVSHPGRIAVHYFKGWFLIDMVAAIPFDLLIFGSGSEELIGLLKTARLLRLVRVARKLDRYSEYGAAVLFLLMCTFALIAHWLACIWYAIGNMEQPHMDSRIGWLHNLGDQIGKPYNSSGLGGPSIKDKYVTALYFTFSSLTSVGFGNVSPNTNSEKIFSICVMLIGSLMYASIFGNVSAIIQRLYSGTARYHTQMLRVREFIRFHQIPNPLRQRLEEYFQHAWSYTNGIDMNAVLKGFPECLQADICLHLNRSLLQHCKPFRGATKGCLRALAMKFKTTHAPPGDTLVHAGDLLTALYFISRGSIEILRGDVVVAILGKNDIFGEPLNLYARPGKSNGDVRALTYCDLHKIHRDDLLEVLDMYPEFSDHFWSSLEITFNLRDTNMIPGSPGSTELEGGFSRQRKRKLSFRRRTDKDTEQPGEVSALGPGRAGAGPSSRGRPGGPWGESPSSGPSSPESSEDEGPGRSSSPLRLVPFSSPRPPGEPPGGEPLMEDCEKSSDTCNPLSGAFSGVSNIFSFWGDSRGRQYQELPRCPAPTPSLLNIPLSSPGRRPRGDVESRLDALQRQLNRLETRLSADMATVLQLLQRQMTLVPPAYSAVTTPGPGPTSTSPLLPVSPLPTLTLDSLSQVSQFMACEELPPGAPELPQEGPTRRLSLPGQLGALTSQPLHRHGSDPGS

With `C#C[C@H]1CC[C@@H](C#N)N1C(=O)CNC1(C)CCN(c2cc(C(=O)O)ccn2)CC1` the Vd [1] was 1.3 L/kg, the Activity (Rattus norvegicus [2]) was “Active” and the Ki (Prolyl endopeptidase) was greater than 30 µM. The Tmax [3] was 0.8 h, the half-life [4] was 5.3 h and the Vd [5] was 8.5 L/kg. It also gave a Ki (Dipeptidyl peptidase 8) greater than 30 µM, a Vd [6] of 6.7 L/kg and a clearance [7] of 15.2 mL/min/kg. The clearance [8] was 11.3 mL/min/kg, the Activity (Canis familiaris) was “Active” and the Activity (Rattus norvegicus [9]) was 50%. The Activity (Rattus norvegicus [10]) was 60%, the AUC [11] was 580 ng·h/mL and the bioavailability [12] was 11.2%. The AUC [13] was 2800 ng·h/mL, the half-life [14] was 6.4 h and the AUC [15] was 5200 ng·h/mL. The AUC [16] was 970 ng·h/mL, the Vd [17] was 0.3 L/kg and the Vd [18] was 1.5 L/kg. The half-life [19] was 4.7 h, the AUC [20] was 7600 ng·h/mL and the half-life [21] was 1.7 h. For the same compound, the IC50 (Cytochrome P450 2D6) was greater than 30 µM, the Ki [22] was greater than 45.1 µM and the bioavailability [23] was 35.2%. It also gave an inhibition [24] of 87%.
